Test results: PubChem BioAssay AID685 (PCMD, 2007)
Out of some 30,000 compounds screened, about 80 (0.3%) were called active.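 Rule for the calls: active = mutant and wild-type yeast strains alike exhibit over 30% growth inhibition; inconclusive = a strain exceeds 50% while the second remains under 30%; inactive = the rest.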 Shown is part of a subset that was picked to be rich in actives.

Test: S. cerevisiae growth inhibition, turbidity – wild-type and eIF2Bepsilon R284H mutant, A595, cytotoxicity control for eIF2B function restoration project, primary screen (AID 685);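 note: 0% = untreated cell controls and 100% = YPD media blanks without cells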
Conditions: 16 h, stronger effect = higher value, screened at 25 µM (by protocol)
Summary of the method: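 Incubation: 16 h growth with compound, 30 °C; Material: S. cerevisiae wild-type or eIF2Bepsilon-R284H mutant strain; Signal: turbidity measured as absorbance at 595 nm; Medium: YPD yeast growth medium; Measure: growth inhibition (%) versus cell controls and blanks; Doses: 25 µM single dose.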

[1] = S. cerevisiae eIF2Bepsilon-R284H mutant growth

| SMILES | growth inhibition [1] | growth inhibition (S. cerevisiae wild-type growth) |
| --- | --- | --- |
| Cc1ccc(Cc2c(C)nc3nc(SCC(=O)NCCN4CCOCC4)nn3c2C)cc1 | 0% | 3.33% (inactive) |
| CCOC(=O)N1CCN(C(=O)COc2ccc(Br)cc2)CC1 | 0% | 10.3% (inactive) |
| FC(F)(F)c1nnc2ccc(N3CCN(c4ccccc4)CC3)nn12 | 9.68% | 11.8% (inactive) |
| O=C(NCCCCCCNC(=O)NCc1ccco1)NCc1ccco1 | 24.3% | 17.8% (inactive) |
| Cc1ccc(-c2csc(NC(=O)Cc3cccs3)n2)cc1C | 0% | 33.1% (inactive) |
| CCCCNC(=O)C1CCCN(S(=O)(=O)c2ccc(S(=O)(=O)NCC(C)C)cc2)C1 (stereo not given) | 28.2% | 0.77% (inactive) |
| CCOc1cc(N2CCOCC2)c(OCC)cc1NC(=O)COC(=O)[C@H](Cc1c[nH]c2ccccc12)NC(C)=O | 6.98% | 26.6% (inactive) |
| OC(C#CCN1CCOCC1)(c1ccccc1)C1CCCCC1 (stereo not given) | 7.89% | 34.3% (inactive) |
| N/C(=N\OC(=O)Nc1ccc(Cl)c(Cl)c1)c1ncc(C(F)(F)F)cc1Cl | 30.3% | 35.2% (active) |
| CC1CCC2(CC1)NC(=O)N(CC(=O)c1cccn1C)C2=O (stereo not given) | -4.76% | 3% (inactive) |
| CCOC(=O)CSc1nc2ccc(C)cc2[nH]1 | 0% | -5.43% (inactive) |
| COC(=O)c1ccccc1NC(=O)CN(Cc1ccc(Cl)cc1)S(C)(=O)=O | 6.98% | 4.14% (inactive) |
| COC(=O)c1ccc(/C=N\n2c(C)nnc2C)cc1 | -3.85% | -0.22% (inactive) |
| Cc1ccc(-c2cc(C(=O)NCC3CCCO3)c3ccccc3n2)o1 (stereo not given) | -6.45% | 6.79% (inactive) |
| CCN(CC)C(=O)CSc1nnc(C2CCCCC2)o1 | 6.82% | 9.66% (inactive) |
| COc1cccc(OCc2cc(/C=N/NC(=O)c3nc(Cl)c(Cl)c(N)c3Cl)ccc2OC)c1 | -17.9% | -14.8% (inactive) |
| O=C(NCC1CCC(C(=O)O)CC1)OCc1ccccc1 (stereo not given) | 0% | -12.5% (inactive) |
| COc1ccc(CCNC(=O)CN(c2ccccc2)S(C)(=O)=O)cc1OC | 12.8% | 18.3% (inactive) |
| CCCCc1nnc(NC(=O)CSc2nc(C)cc(=O)[nH]2)s1 | 20% | 14.6% (inactive) |
| O=C(Nc1ccc(Cl)cc1)c1cc2nc(C3CC3)cc(C(F)(F)F)n2n1 | -4.05% | 1.92% (inactive) |
| COCCCNC(=O)COc1cc(C)c(Cl)c(C)c1 | -13.6% | 8.44% (inactive) |
| CCN1CCCC1Cn1cnc2c([nH]c3cc(OC)ccc32)c1=O (stereo not given) | 8.7% | 10% (inactive) |

| SMILES | growth inhibition [1] | growth inhibition (S. cerevisiae wild-type growth) |
| --- | --- | --- |
| O=C(O)CCC(=O)NCc1ccc(C(=O)O)cc1 | 16.7% | 9.62% (inactive) |
| CN(Cc1ccccc1)C(=O)COc1ccccc1 | 16.7% | 1.03% (inactive) |
| COc1ccc(-c2cc(C(F)(F)F)nc(NCc3cccnc3)n2)cc1 | 25.5% | 15.3% (inactive) |
| CCOC(=O)c1ccc(N2C(=O)CC(Sc3nc(O)c(CC)c(=O)[nH]3)C2=O)cc1 (stereo not given) | 0% | -8% (inactive) |
| O=C(CCc1ccccc1)NCc1cccnc1 | 4.55% | -12.1% (inactive) |
| Cc1ccc(N2C(=O)CC(Sc3ncn[nH]3)C2=O)cc1 (stereo not given) | 23.8% | 1.62% (inactive) |
| CCOC(=O)C1=C(CSc2nccn2C)NC(=O)NC1c1ccc(OC)cc1 (stereo not given) | 5.26% | 17.1% (inactive) |
| Cc1cc(C)c2nc(NC(=O)C3CCCO3)sc2c1 (stereo not given) | 28.2% | 10.3% (inactive) |
| COc1ccc(O)c(C(=O)c2cnc3onc(C(C)C)c3c2)c1 | -10.5% | 8.18% (inactive) |
| Cc1cc2nc(C)n(CCCNC(=O)Nc3ccccc3)c2cc1C | -4.76% | 26.8% (inactive) |
| CCC(=NC1CC(C)(C)NC(C)(C)C1)C1=C(O)CC(C)(C)CC1=O | 14.8% | 23.3% (inactive) |
| COC(=O)Nc1ncc(CN2CCCCC2)s1 | 6.45% | -0.8% (inactive) |
| CC(=O)Nc1cccc(Oc2cc(C#N)c(C#N)cc2N2CCOCC2)c1 | -4.55% | -7.1% (inactive) |
| C=CCn1c(SCc2c(C(=O)OC)sc(N)c2C(=O)OC)nnc1-c1ccc(Cl)cc1 | 6.98% | -10.3% (inactive) |
| CCN(c1ccccc1)S(=O)(=O)c1ccc(NC(=O)C(C)(C)C)cc1 | 15% | -4.62% (inactive) |
| O=C(O)c1cc2ccccc2c(=O)s1 | -9.52% | 17.3% (inactive) |
| COc1ccc(CN2CN(C(C)C)CSC2=S)cc1 | 81.8% | 44.7% (active) |
| C=CCc1ccc(OCCOc2cccc(/C=N/n3cnnc3)c2)c(OC)c1 | -40.9% | 5% (inactive) |
| CCOc1ccc(-c2nc(C)sc2CC(=O)O)cc1 | 14.9% | 16.7% (inactive) |
| O=c1c2ccccc2nc(CSc2nnnn2-c2ccccc2)n1-c1ccccc1 | -14.8% | -3.81% (inactive) |
| CC(C)(CNC(=O)c1cc(=O)[nH]c2ccccc12)N1CCOCC1 | -23.8% | -1.08% (inactive) |
| CC1=NN(/C(=N\c2nnc(C)s2)Nc2ccccc2)[C@H](c2ccc(C)cc2)S1 | -6.45% | 20.2% (inactive) |

| SMILES | growth inhibition [1] | growth inhibition (S. cerevisiae wild-type growth) |
| --- | --- | --- |
| CC(=O)c1cccc(NC(=O)Nc2ccc(C)cc2)c1 | 12.5% | -4.69% (inactive) |
| COC(=O)C1CCN(CC(N)=O)CC1 | 17.5% | 20.8% (inactive) |
| CC(C)(C)C(=O)Cn1c(NCCO)nc2ccccc21 | -6.25% | 21% (inactive) |
| Cc1ccc(S(=O)(=O)NC(=O)COc2ccccc2C)cc1 | 10.5% | 6.06% (inactive) |
| COc1ccc(OCC(=O)N2CCOCC2)cc1 | 17.9% | 15.5% (inactive) |
| CN1C(=O)C(CC(N)=O)N(NC(=O)c2ccc(Cl)cc2)C1=S (stereo not given) | 9.52% | 33.8% (inactive) |
| Cc1ccc(N(CC(=O)Nc2cccc(N(C)S(C)(=O)=O)c2)S(C)(=O)=O)cc1 | 16.1% | 8.21% (inactive) |
| CCCCCCNC(=O)CSc1nccn1Cc1ccccc1 | 11.1% | 20.4% (inactive) |
| COc1cc(S(=O)(=O)N(Cc2cccs2)C2CC2)ccc1-n1cnnn1 | -4.17% | 13% (inactive) |
| COc1cc2c(cc1OC)C(C(C)C)=NC(C)(C)C2 | 3.13% | 7.59% (inactive) |
| Cc1cccc(NC(=O)C2CCCN2S(=O)(=O)c2ccc(F)cc2)c1C (stereo not given) | 13.8% | 9.79% (inactive) |
| OC(c1ccccc1)c1nccn1Cc1ccccc1 (stereo not given) | 6.98% | 31% (inactive) |
| CCOC(=O)C1C(=O)NCC1c1ccccc1 (stereo not given) | 22.1% | 11.5% (inactive) |
| O=S(=O)(NCCOc1cccc2cccnc12)c1ccc(F)cc1 | 0% | -11.7% (inactive) |
| Clc1cccc(N=C2NN=C(c3ccc4c(c3)OCCO4)CS2)c1 | 5.13% | -0.77% (inactive) |
| N#Cc1c(/N=C/N2CCCC2)oc(-c2ccccc2)c1-c1ccccc1 | 7.69% | -15.7% (inactive) |
| Cn1c(N)c(C(=O)COC(=O)C23CC4CC(CC(C4)C2)C3)c(=O)n(C)c1=O | 11.6% | 6.55% (inactive) |
| COc1cccc(N2CC(C(=O)Nc3c(C)cccc3C)CC2=O)c1 (stereo not given) | -17.4% | -10.6% (inactive) |
| O=C(c1ccc(Cl)c(Cl)c1)N1CCCC1 | 8.89% | 28.3% (inactive) |
| CC(C)C[C@@H](N)c1nnc(SCC(=O)c2ccc(Cl)cc2)o1 | -4.76% | -22.1% (inactive) |
| CC1(C)NC(=O)N(CCCCSc2ccc(Cl)cc2)C1=O | 15.6% | 21.2% (inactive) |
